According to ChEMBL document CHEMBL2040818, “Synthesis and in vitro evaluation of novel tetrazole embedded 1,3,5-trisubstituted pyrazoline derivatives as Entamoeba histolytica growth inhibitors” (Eur J Med Chem, 2012):

Assays:
[1] = in vitro; conditions: human, HepG2 cells
[2] = in vitro; conditions: human, HepG2 cells; remark: listed apart in the source
[3] = Selectivity index, ratio of IC50 for human HepG2 cells to IC50 for Entamoeba histolytica HM1:IMSS
[4] = Cytotoxicity against human HepG2 cells assessed as cell viability at 50 to 100 uM after 48 hrs by MTT assay
[5] = system: HepG2; experiment: Cytotoxicity against human HepG2 cells after 48 hrs by MTT assay; conditions: HepG2, 48 h
[6] = system: Entamoeba histolytica; experiment: Antiamoebic activity against Entamoeba histolytica HM1:IMSS after 72 hrs by microdilution method; assay type: functional, organism-based; conditions: HM-1:IMSS
[7] = Cytotoxicity against human HepG2 cells assessed as cell viability at 100 uM after 48 hrs by MTT assay; assay type: cell-based; conditions: read-out: Activity
How it was run: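 HepG2 grown in DMEM, 10% heat-inactivated FBS, antibiotics, 37 °C, 5% CO2; 1.2 × 10^4 cells/well pre-grown 48 h, then exposed to compounds (3.13–100 µM; DMSO stocks diluted in medium) for 48 h at 37 °C; MTT read-out at 570 nm, reference 655 nm; viability as % of untreated control; triplicate, repeated thrice.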

COc1ccc(-c2nnnn2CC(=O)N2N=C(c3ccc(C)cc3)CC2c2ccc(Cl)cc2)cc1 (configuration not stated)
viability at 48 h, 3.13 µM [1]: 95% | viability at 48 h, 25 µM [2]: 72% | Ratio IC50 [3]: 34.5 | viability at 48 h, 100 µM [4]: 40% | IC50 [5]: 98 µM | IC50 [6]: 2.84 µM

Cc1ccc(/C=C/C(=O)c2ccc(C)cc2)cc1 [4,4'-DIMETHYLCHALCONE]
viability at 48 h, 3.13 µM [1]: 95% | viability at 48 h, 25 µM [2]: 72% | viability at 48 h, 100 µM [4]: 40% | IC50 [5]: > 100 µM | IC50 [6]: 4.19 µM

Cc1ccc(/C=C/C(=O)c2ccc(Cl)cc2)cc1
viability at 48 h, 3.13 µM [1]: 95% | viability at 48 h, 25 µM [2]: 72% | Ratio IC50 [3]: 17.4 | viability at 48 h, 100 µM [4]: 40% | IC50 [5]: 92.6 µM | IC50 [6]: 5.32 µM

COc1ccc(-c2nnnn2CC(=O)N2N=C(c3ccc(C)cc3)CC2c2ccc(C)cc2)cc1 (configuration not stated)
Ratio IC50 [3]: >116.27 | viability at 48 h, 100 µM [7]: ≥ 68% | IC50 [5]: > 100 µM | IC50 [6]: 0.86 µM

COc1ccc(-c2nnnn2CC(=O)N2N=C(c3ccc(Cl)cc3)CC2c2ccc(C)cc2)cc1 (configuration not stated)
viability at 48 h, 3.13 µM [1]: 95% | viability at 48 h, 25 µM [2]: 72% | Ratio IC50 [3]: 31.28 | viability at 48 h, 100 µM [4]: 40% | IC50 [5]: 92.6 µM | IC50 [6]: 2.96 µM

Cc1ccc(/C=C/C(=O)c2ccccc2)cc1
IC50 [6]: 4.38 µM

COc1ccc(/C=C/C(=O)c2ccc(Cl)cc2)cc1
viability at 48 h, 3.13 µM [1]: 95% | viability at 48 h, 25 µM [2]: 72% | Ratio IC50 [3]: 19.05 | viability at 48 h, 100 µM [4]: 40% | IC50 [5]: 97.2 µM | IC50 [6]: 5.1 µM

Cc1ccc(C(=O)/C=C/c2ccc([N+](=O)[O-])cc2)cc1
viability at 48 h, 3.13 µM [1]: 95% | viability at 48 h, 25 µM [2]: 72% | Ratio IC50 [3]: 16.85 | viability at 48 h, 100 µM [4]: 40% | IC50 [5]: 85.6 µM | IC50 [6]: 5.08 µM

COc1ccc(-c2nnnn2CC(=O)N2N=C(c3ccccc3)CC2c2ccc(Cl)cc2)cc1 (configuration not stated)
viability at 48 h, 3.13 µM [1]: 95% | viability at 48 h, 25 µM [2]: 72% | Ratio IC50 [3]: 26.62 | viability at 48 h, 100 µM [4]: 40% | IC50 [5]: 80.4 µM | IC50 [6]: 3.02 µM

O=C(/C=C/c1ccc(Cl)cc1)c1ccccc1 [4-CHLORO CHALCONE]
viability at 48 h, 3.13 µM [1]: 95% | viability at 48 h, 25 µM [2]: 72% | Ratio IC50 [3]: 13.27 | viability at 48 h, 100 µM [4]: 40% | IC50 [5]: 97.2 µM | IC50 [6]: 7.32 µM

COc1ccc(-c2nnnn2CC(=O)N2N=C(c3ccc(Cl)cc3)CC2c2ccccc2)cc1 (configuration not stated)
viability at 48 h, 3.13 µM [1]: 95% | viability at 48 h, 25 µM [2]: 72% | Ratio IC50 [3]: 28.76 | viability at 48 h, 100 µM [4]: 40% | IC50 [5]: 90.6 µM | IC50 [6]: 3.15 µM

COc1ccc(/C=C/C(=O)c2ccccc2)cc1 [4-METHOXY CHALCONE]
viability at 48 h, 3.13 µM [1]: 95% | viability at 48 h, 25 µM [2]: 72% | Ratio IC50 [3]: >16.86 | viability at 48 h, 100 µM [4]: 40% | IC50 [5]: > 100 µM | IC50 [6]: 5.93 µM

COc1ccc(-c2nnnn2CC(=O)N2N=C(c3ccc(C)cc3)CC2c2ccc([N+](=O)[O-])cc2)cc1 (configuration not stated)
viability at 48 h, 3.13 µM [1]: 95% | viability at 48 h, 25 µM [2]: 72% | Ratio IC50 [3]: >38.02 | viability at 48 h, 100 µM [4]: 40% | IC50 [5]: > 100 µM | IC50 [6]: 2.63 µM

COc1ccc(-c2nnnn2CC(=O)N2N=C(c3ccc(C)cc3)CC2c2ccc(OC)cc2)cc1 (configuration not stated)
Ratio IC50 [3]: >92.59 | viability at 48 h, 100 µM [7]: ≥ 68% | IC50 [5]: > 100 µM | IC50 [6]: 1.08 µM

COc1ccc(-c2nnnn2CC(=O)N2N=C(c3ccccc3)CC2c2ccc([N+](=O)[O-])cc2)cc1 (configuration not stated)
viability at 48 h, 3.13 µM [1]: 95% | viability at 48 h, 25 µM [2]: 72% | Ratio IC50 [3]: 21.68 | viability at 48 h, 100 µM [4]: 40% | IC50 [5]: 79.8 µM | IC50 [6]: 3.68 µM

COc1ccc(-c2nnnn2CC(=O)N2N=C(c3ccccc3)CC2c2ccc(OC)cc2)cc1 (configuration not stated)
Ratio IC50 [3]: >86.2 | viability at 48 h, 100 µM [7]: ≥ 68% | IC50 [5]: > 100 µM | IC50 [6]: 1.16 µM

O=C(/C=C/c1ccccc1)c1ccccc1 [CHALCONE]
viability at 48 h, 3.13 µM [1]: 95% | viability at 48 h, 25 µM [2]: 72% | Ratio IC50 [3]: >7.78 | viability at 48 h, 100 µM [4]: 40% | IC50 [5]: > 100 µM | IC50 [6]: 12.9 µM

Cc1ccc(C(=O)/C=C/c2ccccc2)cc1
viability at 48 h, 3.13 µM [1]: 95% | viability at 48 h, 25 µM [2]: 72% | Ratio IC50 [3]: >20.7 | viability at 48 h, 100 µM [4]: 40% | IC50 [5]: > 100 µM | IC50 [6]: 4.83 µM

COc1ccc(/C=C/C(=O)c2ccc(C)cc2)cc1
viability at 48 h, 3.13 µM [1]: 95% | viability at 48 h, 25 µM [2]: 72% | Ratio IC50 [3]: >21.01 | viability at 48 h, 100 µM [4]: 40% | IC50 [5]: > 100 µM | IC50 [6]: 4.76 µM

O=C(/C=C/c1ccc([N+](=O)[O-])cc1)c1ccc(Cl)cc1
viability at 48 h, 3.13 µM [1]: 95% | viability at 48 h, 25 µM [2]: 72% | Ratio IC50 [3]: 6.5 | viability at 48 h, 100 µM [4]: 40% | IC50 [5]: 40.2 µM | IC50 [6]: 6.18 µM

O=C(/C=C/c1ccc([N+](=O)[O-])cc1)c1ccccc1
viability at 48 h, 3.13 µM [1]: 95% | viability at 48 h, 25 µM [2]: 72% | Ratio IC50 [3]: 10.74 | viability at 48 h, 100 µM [4]: 40% | IC50 [5]: 64.7 µM | IC50 [6]: 6.02 µM

Cc1ccc(C(=O)/C=C/c2ccc(Cl)cc2)cc1
viability at 48 h, 3.13 µM [1]: 95% | viability at 48 h, 25 µM [2]: 72% | Ratio IC50 [3]: 14.21 | viability at 48 h, 100 µM [4]: 40% | IC50 [5]: 74.2 µM | IC50 [6]: 5.22 µM

Cc1ncc([N+](=O)[O-])n1CCO [METRONIDAZOLE]
viability at 48 h, 3.13 µM [1]: 95% | Ratio IC50 [3]: >55.55 | IC50 [5]: > 100 µM

COc1ccc(-c2nnnn2CC(=O)N2N=C(c3ccccc3)CC2c2ccccc2)cc1 (configuration not stated)
viability at 48 h, 3.13 µM [1]: 95% | viability at 48 h, 25 µM [2]: 72% | Ratio IC50 [3]: 16.03 | viability at 48 h, 100 µM [4]: 40% | IC50 [5]: 85.3 µM | IC50 [6]: 5.32 µM

COc1ccc(-c2nnnn2CC(=O)N2N=C(c3ccc(Cl)cc3)CC2c2ccc(OC)cc2)cc1 (configuration not stated)
viability at 48 h, 3.13 µM [1]: 95% | viability at 48 h, 25 µM [2]: 72% | Ratio IC50 [3]: >38.02 | viability at 48 h, 100 µM [4]: 40% | IC50 [5]: > 100 µM | IC50 [6]: 2.63 µM

O=C(/C=C/c1ccc(Cl)cc1)c1ccc(Cl)cc1 [4',4-DICHLOROCHALCONE]
viability at 48 h, 3.13 µM [1]: 95% | viability at 48 h, 25 µM [2]: 72% | Ratio IC50 [3]: 14.13 | viability at 48 h, 100 µM [4]: 40% | IC50 [5]: 82.8 µM | IC50 [6]: 5.86 µM

COc1ccc(-c2nnnn2CC(=O)N2N=C(c3ccc(C)cc3)CC2c2ccccc2)cc1 (configuration not stated)
Ratio IC50 [3]: >83.33 | viability at 48 h, 100 µM [7]: ≥ 68% | IC50 [5]: > 100 µM | IC50 [6]: 1.2 µM

COc1ccc(-c2nnnn2CC(=O)N2N=C(c3ccccc3)CC2c2ccc(C)cc2)cc1 (configuration not stated)
Ratio IC50 [3]: >78.12 | viability at 48 h, 100 µM [7]: ≥ 68% | IC50 [5]: > 100 µM | IC50 [6]: 1.28 µM

COc1ccc(-c2nnnn2CC(=O)N2N=C(c3ccc(Cl)cc3)CC2c2ccc([N+](=O)[O-])cc2)cc1 (configuration not stated)
viability at 48 h, 3.13 µM [1]: 95% | viability at 48 h, 25 µM [2]: 72% | Ratio IC50 [3]: 17.68 | viability at 48 h, 100 µM [4]: 40% | IC50 [5]: 86.5 µM | IC50 [6]: 4.89 µM

O=C(/C=C/c1ccccc1)c1ccc(Cl)cc1
viability at 48 h, 3.13 µM [1]: 95% | viability at 48 h, 25 µM [2]: 72% | Ratio IC50 [3]: 13.6 | viability at 48 h, 100 µM [4]: 40% | IC50 [5]: 94.7 µM | IC50 [6]: 6.96 µM

COc1ccc(-c2nnnn2CC(=O)N2N=C(c3ccc(Cl)cc3)CC2c2ccc(Cl)cc2)cc1 (configuration not stated)
viability at 48 h, 3.13 µM [1]: 95% | viability at 48 h, 25 µM [2]: 72% | Ratio IC50 [3]: 17.26 | viability at 48 h, 100 µM [4]: 40% | IC50 [5]: 80.3 µM | IC50 [6]: 4.65 µM
